In paper PMC11718171 (Biophysics and Physicobiology, 2024):
Ends that are not written are not given here.

What was measured:
[1] = Non-specific binding on coverslips; settings: 10 nM, washed three times with complete phenol red-free DMEM, then BSA-HBSS
Method in brief: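 No cells: fluorescent HiBiT or FiBiT peptide diluted in phenol red-free DMEM with 5% FBS, penicillin, streptomycin and glutamine. Added to a dish containing a glass coverslip and held 15 min at 37°C. Washed three times, mounted in a chamber in HBSS with 0.01% BSA, then imaged at single-molecule level for adsorbed bright spots.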

[2] = test system: Lg-CD86; assay: Orthogonality of labeling, Lg-CD86-expressing cells; type: cell-based, human; settings: 10 nM each, simultaneous labeling, HEK293
Method in brief: (§1)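 HEK293A cells in DMEM with 5% FBS, seeded on coverslips and same-day transfected (Lipofectamine 3000, 1 µg total plasmid made up with pCAGGS) with LgBiT-, SNAP- or HaloTag-fused CD86 (1-277). Co-labeled with SF650-FiBiT, SNAP-cell TMR-star and Halo-JF549 in phenol red-free complete DMEM, 15 min, 37°C. Washed thrice, imaged in 0.01% BSA-HBSS. Bright spots counted against coverslip background.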

[3] = test system: SNAP-CD86; assay: Orthogonality of labeling, SNAP-CD86-expressing cells; type: cell-based, human; settings: 10 nM each, simultaneous labeling, HEK293
Method in brief: as §1

[4] = test system: LgBiT; settings: in vitro, grating-coupled interferometry; ref [27]; cited from earlier work

TMR-DYKDDDDKGDGSVSGWRLFKKIS [TMR-FiBiT]
non-specific binding to coverslips [1]: greatly reduced the non-specific binding

CN(C)c1ccc2c(-c3cc(C(=O)NCc4ccc(COc5nc(N)nc6nc[nH]c56)cc4)ccc3C(=O)[O-])c3ccc(=[N+](C)C)cc-3oc2c1 [SNAP-TMR]
staining of Lg-CD86-expressing cells [2]: not by SNAP-TMR nor Halo-JF549 | labeling of SNAP-CD86-expressing cells [3]: labeled by SNAP-TMR ligand

HiBiT: HiBiT peptide (~1.3 kDa), NanoLuc fragment (VSGWRLFKKIS; also: TMR label, site not given here)
on-time of LgBiT-HiBiT interaction [4]: ~ 12 min
